Paper PMC3912990 (Current biology : CB, 2014)

Legend:
Assay in all cases: FLIPR intracellular Ca2+, agonist mode
Assay type in all cases: cell-based
[1] = target: κ-opioid receptor (Homo sapiens, UniProt P41145)
How it was run: (§1)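 Human opioid receptor cDNA in pcDNA3.1(−), stably expressed in HEK293T cells grown in DMEM with 10% FBS. Test compound was dissolved in DMSO, diluted in FLIPR buffer and added automatically within 4 sec. Intracellular Ca2+ was monitored over 4 min (excitation 488 nm, emission 520 nm), and data were recorded as fluorescence (arbitrary units) versus time.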

[2] = target: δ-opioid receptor (Homo sapiens, UniProt P41143)
Chain of δ-opioid receptor (P41143 whole entry): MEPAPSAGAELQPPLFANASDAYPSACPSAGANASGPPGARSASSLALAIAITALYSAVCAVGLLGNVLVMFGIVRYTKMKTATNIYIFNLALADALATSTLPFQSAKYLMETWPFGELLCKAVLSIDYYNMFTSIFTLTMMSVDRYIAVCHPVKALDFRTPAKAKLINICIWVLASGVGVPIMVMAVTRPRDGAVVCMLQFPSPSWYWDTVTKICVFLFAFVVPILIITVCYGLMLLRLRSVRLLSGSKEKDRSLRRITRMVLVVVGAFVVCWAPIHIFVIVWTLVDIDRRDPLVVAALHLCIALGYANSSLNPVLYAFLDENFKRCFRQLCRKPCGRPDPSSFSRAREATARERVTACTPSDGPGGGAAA
How it was run: as §1

[3] = target: μ-opioid receptor (Homo sapiens, UniProt P35372); conditions: stable HEK293T line
Chain of μ-opioid receptor (P35372 whole entry): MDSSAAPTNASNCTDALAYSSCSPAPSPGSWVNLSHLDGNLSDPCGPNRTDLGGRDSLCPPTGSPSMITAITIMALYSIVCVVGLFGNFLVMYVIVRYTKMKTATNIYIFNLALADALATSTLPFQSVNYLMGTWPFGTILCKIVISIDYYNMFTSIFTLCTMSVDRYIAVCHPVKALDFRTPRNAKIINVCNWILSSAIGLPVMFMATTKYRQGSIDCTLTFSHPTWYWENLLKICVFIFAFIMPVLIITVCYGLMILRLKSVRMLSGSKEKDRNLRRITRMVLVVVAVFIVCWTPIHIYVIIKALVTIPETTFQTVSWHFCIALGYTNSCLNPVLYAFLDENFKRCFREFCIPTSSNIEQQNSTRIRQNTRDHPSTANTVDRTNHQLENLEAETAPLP
How it was run: as §1

Chain of κ-opioid receptor (P41145 whole entry): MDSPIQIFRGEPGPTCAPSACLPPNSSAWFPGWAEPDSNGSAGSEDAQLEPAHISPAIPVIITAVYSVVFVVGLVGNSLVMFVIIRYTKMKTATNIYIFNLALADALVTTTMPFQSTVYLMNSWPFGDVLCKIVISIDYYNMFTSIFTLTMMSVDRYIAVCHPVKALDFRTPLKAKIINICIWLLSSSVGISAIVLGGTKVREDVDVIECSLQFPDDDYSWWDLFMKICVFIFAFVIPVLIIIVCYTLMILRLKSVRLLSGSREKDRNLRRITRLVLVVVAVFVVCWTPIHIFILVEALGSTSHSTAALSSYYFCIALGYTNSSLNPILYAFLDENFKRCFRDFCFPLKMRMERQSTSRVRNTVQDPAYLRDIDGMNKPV

COc1cc2c(cc1O)CC[n+]1cc3c(OC)c(OC)ccc3c(C)c1-2 [DHCB]
EC50 [1]: > 500 µM
EC50 [2]: > 500 µM
Opioid Agonist (EC50, μM) / μ [3]: 100 (74~136) μM
